# pIC50: −log10 of the molar value. Active and inactive are the calls of the source.
# What was measured:
# [1] = target: Transient receptor potential cation channel subfamily A member 1 (Rattus norvegicus, UniProt Q6RI86); assay: Antagonist activity at rat TRPA1 channel expressed in CHO-K1 cells tagged with GCaMP6 by measuring calcium flux measured after 10 mins by FLIPR tetra analysis; format: cell-based
# [2] = Lipophilicity, logD of compound; format: physicochemical; conditions: octanol/water
# [3] = Mutagenecity in Salmonella typhimurium by Ames test; format: toxicity; conditions: salmonella sp.
# [4] = target: T1, Transient receptor potential cation channel subfamily A member 1 (Homo sapiens, UniProt O75762); assay: Antagonist activity at human wildtype TRPA1 channel expressed in CHO-K1 cells tagged with GCaMP6 by measuring calcium flux measured after […] by FLIPR tetra analysis; format: cell-based
# T1 sequence (O75762 whole entry): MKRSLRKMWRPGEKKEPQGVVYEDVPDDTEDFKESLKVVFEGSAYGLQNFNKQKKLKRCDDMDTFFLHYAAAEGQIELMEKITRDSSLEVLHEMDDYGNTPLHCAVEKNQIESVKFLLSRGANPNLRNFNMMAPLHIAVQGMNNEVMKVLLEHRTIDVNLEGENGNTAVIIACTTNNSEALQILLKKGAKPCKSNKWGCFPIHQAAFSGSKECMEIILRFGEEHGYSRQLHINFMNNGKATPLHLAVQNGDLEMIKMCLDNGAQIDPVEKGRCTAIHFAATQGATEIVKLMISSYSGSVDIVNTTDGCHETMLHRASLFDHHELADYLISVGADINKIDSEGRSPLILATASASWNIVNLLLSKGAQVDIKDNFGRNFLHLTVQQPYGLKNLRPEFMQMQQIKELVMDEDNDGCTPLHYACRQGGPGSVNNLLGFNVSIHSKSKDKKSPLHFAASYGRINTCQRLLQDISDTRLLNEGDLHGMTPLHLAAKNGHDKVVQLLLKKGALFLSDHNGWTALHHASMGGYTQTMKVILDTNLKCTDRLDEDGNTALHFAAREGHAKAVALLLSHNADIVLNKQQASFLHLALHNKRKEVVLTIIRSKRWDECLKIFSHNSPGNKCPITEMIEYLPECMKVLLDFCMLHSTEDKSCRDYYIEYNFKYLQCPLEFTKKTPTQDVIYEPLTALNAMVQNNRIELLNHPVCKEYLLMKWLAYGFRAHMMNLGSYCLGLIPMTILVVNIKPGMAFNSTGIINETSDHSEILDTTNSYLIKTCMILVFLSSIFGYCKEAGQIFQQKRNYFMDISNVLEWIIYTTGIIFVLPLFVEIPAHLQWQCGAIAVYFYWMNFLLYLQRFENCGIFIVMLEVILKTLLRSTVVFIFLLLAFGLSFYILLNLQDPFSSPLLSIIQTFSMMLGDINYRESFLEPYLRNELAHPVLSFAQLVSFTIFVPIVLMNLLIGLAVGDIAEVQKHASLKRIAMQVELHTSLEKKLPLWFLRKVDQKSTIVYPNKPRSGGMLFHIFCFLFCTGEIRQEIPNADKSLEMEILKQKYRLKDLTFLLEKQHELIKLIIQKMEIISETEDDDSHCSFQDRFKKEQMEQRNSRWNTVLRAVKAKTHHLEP
# [5] = target: T1, Transient receptor potential cation channel subfamily A member 1; assay: Antagonist activity at human TRPA1 channel expressed in CHO-K1 cells tagged with GCaMP6 by measuring calcium flux measured after 10 mins by FLIPR tetra analysis; format: cell-based
# Rattus norvegicus [6] = assay: Antiallodynic activity against spinal nerve ligation neuropathic pain Sprague-Dawley rat model assessed as paw withdrawal threshold administered at 30 mg/kg, po bid post SNL surgery; format: functional, organism-based; conditions: time <= 10.0 day, TDE = time-dependent effect
# In short: (§1)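 Male Sprague Dawley rats, 100–120 g, had spinal nerve ligation under isoflurane. Oral dosing b.i.d. on days 15–24 post surgery in DMSO/Solutol/water 10/40/50 at 5 mL/kg; gabapentin 30 mg/kg q.d. as control. Von Frey up-and-down thresholds, blinded, on both hind paws at day 11 (baseline) and days 15, 18, 21, 24, 2 h after morning dose. Kruskal–Wallis with Dunn versus vehicle.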
# [7] = Solubility of the compound in PBS buffer at pH 6.5; format: physicochemical
# [8] = Fraction unbound in human; format: ADME
# [9] = Fraction unbound in mouse; format: ADME, organism-based; conditions: in vivo
# [10] = Metabolic stability in rat hepatocytes; format: ADME, cell-based, Hepatocyte
# [11] = Metabolic stability in rat blood assessed as clearance; format: ADME, tissue-based
# [12] = Permeability form apical to basolateral side in human Caco2 cells; format: ADME, cell-based; conditions: caco-2
# [13] = Efflux ratio of permeability in human Caco2 cells; format: ADME, cell-based; conditions: caco-2
# [14] = Fraction unbound in Sprague-Dawley rat; format: ADME
# Rattus norvegicus [15] = assay: Protective activity in cinnamaldehyde induced nocifensive behaviour Sprague-Dawley rat model assessed as reduction in number of flinches treated with cinnamaldehyde followed compound addition at 3 to 30 mg/kg, po measured after 1 hr measured by Dunnert's post hoc test; format: functional, organism-based; conditions: dose 3-30 mg/kg
# In short: (§2)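 Male Sprague Dawley rats, 175–200 g, dosed orally in 10% DMSO/40% Solutol/50% water 1 h before intraplantar injection of 50 μL cinnamaldehyde at 5 mM. Flinch number and licking duration scored blinded for 5 min. One-way ANOVA with Dunnett versus vehicle.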
# Rattus norvegicus [16] = assay: Protective activity in cinnamaldehyde induced nocifensive behaviour Sprague-Dawley rat model assessed as reduction in paw licking treated with cinnamaldehyde followed compound addition at 3 to 30 mg/kg, po measured after 1 hr measured by Dunnert's post hoc test; format: functional, organism-based; conditions: dose 3-30 mg/kg; in short: as §2
# Plasma [17] = assay: Free plasma concentration in cinnamaldehyde induced nocifensive behaviour Sprague-Dawley rat model treated with cinnamaldehyde followed compound addition at 3 to 30 mg/kg, po measured after 1 hr; format: functional; conditions: dose 3-30 mg/kg
# In short: (§3)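 Free plasma level taken 1 h after oral dosing (3, 10, 30 mg/kg) in the rat intraplantar cinnamaldehyde nocifensive model.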
# Plasma [18] = assay: Free plasma concentration in cinnamaldehyde induced nocifensive behaviour Sprague-Dawley rat model at 10 mg/kg, po; format: functional; conditions: time 1 hrs; in short: as §3
# Plasma [19] = assay: Free plasma concentration in cinnamaldehyde induced nocifensive behaviour Sprague-Dawley rat model treated at 3 to 30 mg/kg, po for 1 hr followed by cinnamaldehyde addition; format: functional; conditions: dose 3-30 mg/kg; in short: as §3
# Rattus norvegicus [20] = assay: Reversal of complete Freund's adjuvant induced mechanical hyperalgesia in Sprague-Dawley rat assessed as paw withdrawal threshold treated with CFA for 24 hrs followed by compound addition at 3 to 30 mg/kg, po measured after 2 to 4 hrs by Dunnett's post hoc test; format: functional, organism-based; conditions: dose 3-30 mg/kg, time 2-4 hrs
# In short: (§4)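 Male Sprague Dawley rats, 175–200 g, given intraplantar CFA in one hind paw. Oral dose once 24 h later in 10% DMSO/40% Solutol/50% water. Paw withdrawal threshold to pressure measured blinded on CFA and contralateral paws before CFA, at 24 h (predrug) and 2 and 4 h postdose. Two-way repeated-measures ANOVA, then Dunnett versus vehicle.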
# Rattus norvegicus [21] = assay: Anti-inflammatory activity in complete Freund's adjuvant induced mechanical hyperalgesia in Sprague-Dawley rat assessed as reduction of mechanical hyperalgesia treated with CFA for 24 hrs followed by compound addition at 10 to 30 mg/kg, po measured after 2 hrs by Dunnett's post hoc test; format: functional, organism-based; conditions: dose 10-30 mg/kg; in short: as §4
# Rattus norvegicus [22] = assay: Anti-inflammatory activity in complete Freund's adjuvant induced mechanical hyperalgesia in Sprague-Dawley rat assessed as reduction of mechanical hyperalgesia treated with CFA for 24 hrs followed by compound addition at 30 mg/kg, po measured after 4 hrs by Dunnett's post hoc test; format: functional, organism-based; in short: as §4
# Plasma [23] = assay: Free plasma concentration in cinnamaldehyde induced nocifensive behaviour Sprague-Dawley rat treated with CFA for 24 hrs followed by compound addition at 3 mg/kg, po measured after 4.5 hrs; format: functional
# In short: (§5)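 Unbound plasma level taken 4.5 h after oral dosing (3, 10, 30 mg/kg), given 24 h after intraplantar CFA in rats.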
# Plasma [24] = assay: Free plasma concentration in cinnamaldehyde induced nocifensive behaviour Sprague-Dawley rat treated with CFA for 24 hrs followed by compound addition at 10 mg/kg, po measured after 4.5 hrs; format: functional; in short: as §5
# Plasma [25] = assay: Free plasma concentration in cinnamaldehyde induced nocifensive behaviour Sprague-Dawley rat treated with CFA for 24 hrs followed by compound addition at 30 mg/kg, po measured after 4.5 hrs; format: functional; in short: as §5
# Rattus norvegicus [26] = assay: Antiallodynic activity against spinal nerve ligation neuropathic pain Sprague-Dawley rat model assessed as reversal of mechanical allodynia administered at 90 mg/kg, po bid measured after 6 days post SNL surgery; format: functional, organism-based; conditions: time 6.0 day
# Rattus norvegicus [27] = assay: Antiallodynic activity against spinal nerve ligation neuropathic pain Sprague-Dawley rat model assessed as reversal of mechanical allodynia administered at 30 mg/kg, po bid for 10 days from day 15 to day 24 post SNL surgery; format: functional, organism-based; conditions: time <= 10.0 day; in short: as §1
# Plasma [28] = assay: Unbound plasma concentration in spinal nerve ligation neuropathic pain Sprague-Dawley rat model administered at 30 mg/kg, po bid for 10 days from day 15 to day 24 post SNL surgery measured after […] of last dose; format: functional; conditions: time 242.5 hrs
# Plasma [29] = assay: Unbound plasma concentration in spinal nerve ligation neuropathic pain Sprague-Dawley rat model administered at 90 mg/kg, po bid for 10 days from day 15 to day 24 post SNL surgery measured after […] of last dose; format: functional; conditions: time 242.5 hrs
# [30] = Fraction unbound in guniea pig; format: ADME, Cavia porcellus; conditions: guinea pig
# [31] = Unbound brain concentration in spinal nerve ligation neuropathic pain Sprague-Dawley rat model administered at 30 mg/kg, po bid for 10 days from day 15 to day 24 post SNL surgery measured after 2 to 8 hrs of last dose
# [32] = Unbound brain concentration in spinal nerve ligation neuropathic pain Sprague-Dawley rat model administered at 90 mg/kg, po bid for 10 days from day 15 to day 24 post SNL surgery measured after 2 to 8 hrs of last dose
# Transient receptor potential cation channel subfamily A member 1 (Rattus norvegicus, UniProt Q6RI86), sequence (Q6RI86 whole entry): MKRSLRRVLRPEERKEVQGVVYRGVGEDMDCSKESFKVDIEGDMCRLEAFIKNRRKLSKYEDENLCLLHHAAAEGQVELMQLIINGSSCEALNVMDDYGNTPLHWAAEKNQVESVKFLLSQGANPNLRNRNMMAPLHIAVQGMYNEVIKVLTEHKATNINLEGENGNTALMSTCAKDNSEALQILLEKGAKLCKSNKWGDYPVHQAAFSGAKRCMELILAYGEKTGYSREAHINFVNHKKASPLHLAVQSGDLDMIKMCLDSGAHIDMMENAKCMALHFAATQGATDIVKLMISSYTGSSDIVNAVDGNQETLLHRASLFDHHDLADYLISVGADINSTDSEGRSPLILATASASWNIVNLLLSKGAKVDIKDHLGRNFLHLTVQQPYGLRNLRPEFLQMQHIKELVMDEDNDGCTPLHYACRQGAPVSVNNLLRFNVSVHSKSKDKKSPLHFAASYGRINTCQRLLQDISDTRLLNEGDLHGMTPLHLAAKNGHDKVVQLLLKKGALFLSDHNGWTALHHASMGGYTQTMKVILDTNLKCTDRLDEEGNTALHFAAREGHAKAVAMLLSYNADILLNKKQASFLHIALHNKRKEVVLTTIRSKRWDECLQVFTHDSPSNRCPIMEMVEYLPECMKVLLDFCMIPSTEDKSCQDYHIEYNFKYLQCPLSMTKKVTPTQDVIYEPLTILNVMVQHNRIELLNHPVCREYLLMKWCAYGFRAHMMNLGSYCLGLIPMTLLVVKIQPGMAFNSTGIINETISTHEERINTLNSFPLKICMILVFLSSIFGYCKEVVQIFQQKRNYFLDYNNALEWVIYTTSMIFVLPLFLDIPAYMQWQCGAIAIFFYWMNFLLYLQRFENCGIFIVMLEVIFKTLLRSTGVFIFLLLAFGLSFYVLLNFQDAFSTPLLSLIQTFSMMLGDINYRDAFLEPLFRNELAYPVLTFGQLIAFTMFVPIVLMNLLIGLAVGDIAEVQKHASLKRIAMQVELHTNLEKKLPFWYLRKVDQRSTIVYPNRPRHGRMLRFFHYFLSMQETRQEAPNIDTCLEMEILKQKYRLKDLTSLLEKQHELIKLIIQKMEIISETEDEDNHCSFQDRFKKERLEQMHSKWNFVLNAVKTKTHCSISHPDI
compound,measurement,setting,value
O[C@]1(C(F)(F)F)CCCC[C@H]1Oc1ccc(F)cc1,pIC50,[1],6.92
same,logD,[2],3.5
O[C@]1(C(F)(F)F)CCCC[C@H]1Nc1ccc(F)cn1,pIC50,[1],5.20
same,Activity,[3],Non-Toxic
CN([C@@H]1CCCC[C@]1(O)C(F)(F)F)S(=O)(=O)c1ccc(F)cc1,pIC50,[1],4.80
same,logD,[2],3.1
N#Cc1cc(C[C@@H]2CCCC[C@]2(O)C(F)(F)F)cs1,pIC50,[1],6.21
same,logD,[2],3.2
Cc1cc2[nH]ncc2cc1-c1ccccc1C(F)(F)F,pIC50,[4],7.85
O[C@]1(C(F)(F)F)CCCC[C@H]1Nc1ccc(F)c(Cl)c1,pIC50,[1],6.17
same,Activity,[3],Non-Toxic
same,logD,[2],3.4
O[C@]1(C(F)(F)F)CCCC[C@H]1Nc1ccc(Cl)c(Cl)c1,pIC50,[1],6.19
same,Activity,[3],Non-Toxic
same,logD,[2],3.8
CC1(C)CCCC(O)(C(F)(F)F)C1Cc1ccc(Cl)cc1 (mixture of isomers),pIC50,[1],4.94
same,pIC50,[5],6.47
O[C@]1(C(F)(F)F)CCCC[C@H]1Cc1cncc(Cl)c1,pIC50,[1],< 4.60
NCC1(CC(=O)O)CCCCC1,Activity,Rattus norvegicus [6],Tde
O[C@]1(C(F)(F)F)CCCC[C@H]1Nc1ccc(Cl)c(F)c1,pIC50,[1],6.70
same,Activity,[3],Non-Toxic
OC(F)(F)[C@@]1(O)CCCC[C@H]1Cc1c[nH]c2ccccc12 (racemic),logD,[2],3.3
C#CC(CC)(CC)NC(=O)c1cccnc1NC1CC(F)(F)C1,pIC50,[4],9.00
Cn1c(=O)c2c(CC(=O)Nc3nc(-c4ccc(F)c(C(F)(F)F)c4F)cs3)csc2n(C)c1=O,pIC50,[4],5.17
O[C@]1(C(F)(F)F)CCCC[C@H]1Nc1ccc(F)cc1 [BAY-390],Activity,[3],Non-Toxic
same,logD,[2],3
same,solubility,[7],56 mg/L
same,pIC50,[4],7.46
same,fraction unbound,[8],0.12
same,fraction unbound,[9],0.081
same,Stability,[10],Stable
same,CL,[11],2.4 L/h/kg
same,permeability,[12],293 nm/s
same,Ratio,[13],0.6
same,fraction unbound,[14],0.06
same,Activity,Rattus norvegicus [15],Active
same,Activity,Rattus norvegicus [16],Active
same,Cp(f),Plasma [17],10 nM
same,Cp(f),Plasma [18],35 nM
same,Cp(f),Plasma [19],115 nM
same,Activity,Rattus norvegicus [20],Active
same,Activity,Rattus norvegicus [21],Active
same,Activity,Rattus norvegicus [22],Active
same,Cp(f),Plasma [23],7 nM
same,Cp(f),Plasma [24],10 nM
same,Cp(f),Plasma [25],103 nM
same,Activity,Rattus norvegicus [26],Active
same,Activity,Rattus norvegicus [27],inactive
same,Cp(f),Plasma [28],115 nM
same,Cp(f),Plasma [29],201 nM
same,fraction unbound,[30],0.097
same,unbound brain concentration,[31],33 nM
same,unbound brain concentration,[32],61 nM
Cc1ccc(CC2C(C)(C)CCCC2(O)C(F)(F)F)cc1 (mixture of isomers),pIC50,[1],< 4.90
same,pIC50,[5],5.90
COc1cc(N[C@@H]2CCCC[C@]2(O)C(F)(F)F)ccc1F [BAY-9897],pIC50,[1],< 4.60
same,Activity,[3],Non-Toxic
same,pIC50,[5],< 4.60
O[C@]1(C(F)(F)F)CCCC[C@H]1Cc1ccc(Cl)cn1,pIC50,[1],< 4.60
O[C@]1(C(F)(F)F)CCCC[C@H]1Cc1ccncc1,pIC50,[1],5.28
O[C@]1(C(F)(F)F)CCCC[C@H]1Nc1ccccc1 (racemic),pIC50,[1],5.64

# Reference: ChEMBL document CHEMBL5316309, “Discovery of BAY-390, a Selective CNS Penetrant Chemical Probe as Transient Receptor Potential Ankyrin 1 (TRPA1) Antagonist” (J Med Chem, 2023)
